Laboratory results reported in ChEMBL document CHEMBL1147365, “A screen for inhibitors of DNA recombination: identification of two new spirostanol glycosides from Chamaedorea linearis” (J Nat Prod, 1993).
Active and inactive are the calls of the source. The calls are words filed in the database; no cut-off is given here.

Tests used:
Saccharomyces cerevisiae [1] = experiment: DNA damaging activity against […] assessed as drug concentration required to produce 12 mm zone of inhibition up to 800 ug/well by agar diffusion assay; assay type: functional, organism-based; conditions: W303-1A
L1210 [2] = experiment: Antiproliferative activity against mouse L1210 cells up to 32 uM; assay type: functional, cell-based
Procedure, shortened: (§1)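 Murine L1210 cells were grown in suspension culture and proliferation was measured.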

Saccharomyces cerevisiae [3] = experiment: DNA damaging activity against […] assessed as drug concentration required to produce 12 mm zone of inhibition by agar diffusion assay; assay type: functional, W303-1A
L1210 [4] = experiment: Antiproliferative activity against mouse L1210 cells; assay type: functional, cell-based; procedure, shortened: as §1

Structure (SMILES)	Activity (Saccharomyces cerevisiae [1])	also measured
C[C@H]1O[C@@H](O[C@H]2[C@@H](O)C[C@H](O[C@H]3[C@@H](O)C[C@H](O[C@H]4CC[C@@]5(C)[C@H](CC[C@@H]6[C@@H]5C[C@@H](O)[C@]5(C)[C@@H](C7=CC(=O)OC7)CC[C@]65O)C4)O[C@@H]3C)O[C@@H]2C)C[C@H](O)[C@@H]1O	inactive	–
C[C@H]1O[C@@H](O[C@H]2[C@@H](O)C[C@H](O[C@H]3[C@@H](O)C[C@H](O[C@H]4CC[C@@]5(C)[C@H](CC[C@@H]6[C@@H]5CC[C@]5(C)[C@@H](C7=CC(=O)OC7)[C@@H](O)C[C@]65O)C4)O[C@@H]3C)O[C@@H]2C)C[C@H](O)[C@@H]1O	inactive	–
C[C@@H]1O[C@@H](O[C@H]2C[C@@H](O)[C@]3(CO)[C@H]4[C@H](O)C[C@]5(C)[C@@H](C6=CC(=O)OC6)CC[C@]5(O)[C@@H]4CC[C@]3(O)C2)[C@H](O)[C@H](O)[C@H]1O	inactive	–
C[C@@H]1O[C@@H](O[C@H]2CC[C@]3(C=O)[C@H]4CC[C@]5(C)[C@@H](C6=CC(=O)OC6)CC[C@]5(O)[C@@H]4CC[C@]3(O)C2)[C@H](O)[C@H](O)[C@H]1O	inactive	–
C[C@H]1CC[C@@]2(OC1)O[C@H]1C[C@H]3[C@@H]4CC[C@H]5C[C@@H](O)C[C@@H](O[C@H]6O[C@@H](C)[C@@H](O)[C@@H](O)[C@@H]6O)[C@]5(C)[C@H]4CC[C@]3(C)[C@H]1[C@@H]2C [BRISBAGENIN FUCOSIDE]	–	Activity (L1210 [2]): inactive; IC12 (Saccharomyces cerevisiae [3]): 2.6 µg; IC50 (L1210 [4]): 5 µM
C[C@H]1CC[C@@]2(OC1)O[C@H]1C[C@H]3[C@@H]4CC[C@H]5C[C@@H](O)C[C@@H](O[C@H]6O[C@@H](C)[C@@H](OS(=O)(=O)O)[C@@H](O)[C@@H]6O)[C@]5(C)[C@H]4CC[C@]3(C)[C@H]1[C@@H]2C	–	Activity (L1210 [2]): inactive; IC12 (Saccharomyces cerevisiae [3]): 3.5 µg
CO[C@H]1[C@H](O)[C@H](O[C@H]2CC[C@@]3(C)[C@H](CC[C@@H]4[C@@H]3CC[C@]3(C)[C@@H](C5=CC(=O)OC5)CC[C@]43O)C2)O[C@@H](C)[C@@H]1O	inactive	–
CO[C@H]1C[C@H](O[C@H]2CC[C@]3(C=O)[C@H]4CC[C@]5(C)[C@@H](C6=CC(=O)OC6)CC[C@]5(O)[C@@H]4CC[C@]3(O)C2)O[C@H](C)[C@H]1O[C@H]1O[C@@H](CO)[C@H](O[C@@H]2O[C@H](CO)[C@@H](O)[C@H](O)[C@H]2O)[C@@H](O)[C@@H]1O	inactive	–
